The source made the active and inactive calls. The calls are words filed in the database; no cut-off is given here.

The subject of one experiment is Mus musculus. The experiment can be described thus: Antidepressant-like activity in NMRI mouse assessed as reduction in immobility time at 16 mg/kg, ip by forced swimming test relative to control. In kind it is functional. The arrangement: scale not given: the % may be the effect or the level left. As to conditions: route intraperitoneal. A digest of the protocol:
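Naive male NMRI mice (25–30 g) were used in randomized groups of n = 10 and tested in the dark phase. Injections (10 mL/kg) were given 30 min before testing, and saline was the vehicle. Each animal, not pre-tested, swam for 6 min in a cylinder 12 cm wide holding 13 cm of water at 23–24 °C. Immobility was scored over the last 4 min, and groups were compared with ANOVA and Fisher PLSD.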

The target of the next experiment is D(1A) dopamine receptor (Rattus norvegicus, UniProt P18901). The experiment can be described thus: Displacement of [3H]SCH23390 from dopamine D1 receptor in Wistar rat striatal membrane by liquid scintillation counting. In kind it is cell membranes, Striatum. A digest of the protocol:
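Female Wistar rat striatum homogenized in 50 mM Tris-HCl pH 7.4, then washed twice at 49,000g. Membranes were resuspended in Tris-ions buffer (NaCl, CaCl2, KCl, MgCl2, 0.1% ascorbate). [3H]-SCH23390 displacement was read by filtration and scintillation counting. Ki was derived using KD 0.36 nM; 3–6 independent runs in duplicate, mean SEM.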

For another experiment, the target named is D(2) dopamine receptor (Rattus norvegicus, UniProt P61169). Put plainly: Displacement of [3H]raclopride from dopamine D2 receptor in Wistar rat striatal membrane by liquid scintillation counting. It counts as cell membranes, Striatum. To be noted: read-out: pKi (converted). A digest of the protocol:
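Striata from female Wistar rats (200–220 g) were homogenized in 50 mM Tris-HCl (pH 7.4) and centrifuged twice at 49,000g for 15 min at 4 °C. Membranes were resuspended in Tris buffer containing 120 mM NaCl, 2 mM CaCl₂, 5 mM KCl, 1 mM MgCl₂ and 0.1% ascorbic acid (pH 7.4). Samples were filtered, washed with cold buffer and counted by scintillation. Ki was derived using a [³H]raclopride KD of 1,25 nM, from 3–6 determinations run in duplicate.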

For a further experiment, the species on record is Rattus norvegicus. Put plainly: Selectivity for Wistar rat dopamine D2 receptor over Wistar rat dopamine D1 receptor.
The target of experiment [1] is Sodium-dependent dopamine transporter (Rattus norvegicus) (UniProt P23977). The experiment can be described thus: Inhibition of DAT in Wistar rat striatal synaptosomes at 100 uM by [3H]dopamine uptake assay. In kind it is subcellular. As to conditions: Brain. A digest of the protocol: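 Synaptosomes were prepared from female Wistar rat striatum at 0–4 °C. Tissue was homogenized in 0.32 M sucrose, spun twice at 1000g for 10 min, and the pooled supernatants were spun at 16,000g for 30 min. The pellet was taken up in Krebs medium (pH 7.6, with glucose). Samples were preincubated for 10 min at 37 °C with pargyline, then given 0.5 nM final [³H]dopamine for 10 min. Uptake was stopped by ice-cold dilution and rapid fiberglass filtration.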
Chain of Sodium-dependent dopamine transporter (Rattus norvegicus) (P23977 whole entry): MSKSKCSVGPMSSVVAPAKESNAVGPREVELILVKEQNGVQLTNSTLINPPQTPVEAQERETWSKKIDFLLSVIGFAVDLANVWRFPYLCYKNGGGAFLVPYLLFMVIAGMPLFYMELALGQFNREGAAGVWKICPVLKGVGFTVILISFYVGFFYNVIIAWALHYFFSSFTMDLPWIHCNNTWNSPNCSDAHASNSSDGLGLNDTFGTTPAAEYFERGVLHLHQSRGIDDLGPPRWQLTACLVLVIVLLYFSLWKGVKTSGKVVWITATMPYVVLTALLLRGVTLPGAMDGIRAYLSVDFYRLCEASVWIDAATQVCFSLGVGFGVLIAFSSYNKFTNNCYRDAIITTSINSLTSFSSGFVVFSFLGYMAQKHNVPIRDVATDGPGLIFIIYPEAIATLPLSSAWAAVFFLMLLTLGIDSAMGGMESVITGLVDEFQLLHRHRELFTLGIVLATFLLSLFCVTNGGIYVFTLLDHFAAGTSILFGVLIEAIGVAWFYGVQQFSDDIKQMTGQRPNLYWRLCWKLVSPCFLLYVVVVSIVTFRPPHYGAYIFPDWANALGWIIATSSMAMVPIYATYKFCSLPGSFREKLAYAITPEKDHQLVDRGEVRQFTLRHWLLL

Chain of D(1A) dopamine receptor (P18901 whole entry): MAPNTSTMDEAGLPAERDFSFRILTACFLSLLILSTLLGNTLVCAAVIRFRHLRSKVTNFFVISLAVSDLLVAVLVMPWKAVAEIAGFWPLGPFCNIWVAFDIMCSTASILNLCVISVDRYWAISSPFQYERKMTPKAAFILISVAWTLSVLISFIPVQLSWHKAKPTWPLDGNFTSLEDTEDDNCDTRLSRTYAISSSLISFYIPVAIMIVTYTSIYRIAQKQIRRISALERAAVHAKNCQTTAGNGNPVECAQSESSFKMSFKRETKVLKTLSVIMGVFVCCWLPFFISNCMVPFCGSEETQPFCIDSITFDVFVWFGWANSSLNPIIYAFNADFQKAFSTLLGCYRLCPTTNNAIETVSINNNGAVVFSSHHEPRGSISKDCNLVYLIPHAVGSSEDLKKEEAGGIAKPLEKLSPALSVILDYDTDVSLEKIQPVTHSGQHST
Chain of D(2) dopamine receptor (P61169 whole entry): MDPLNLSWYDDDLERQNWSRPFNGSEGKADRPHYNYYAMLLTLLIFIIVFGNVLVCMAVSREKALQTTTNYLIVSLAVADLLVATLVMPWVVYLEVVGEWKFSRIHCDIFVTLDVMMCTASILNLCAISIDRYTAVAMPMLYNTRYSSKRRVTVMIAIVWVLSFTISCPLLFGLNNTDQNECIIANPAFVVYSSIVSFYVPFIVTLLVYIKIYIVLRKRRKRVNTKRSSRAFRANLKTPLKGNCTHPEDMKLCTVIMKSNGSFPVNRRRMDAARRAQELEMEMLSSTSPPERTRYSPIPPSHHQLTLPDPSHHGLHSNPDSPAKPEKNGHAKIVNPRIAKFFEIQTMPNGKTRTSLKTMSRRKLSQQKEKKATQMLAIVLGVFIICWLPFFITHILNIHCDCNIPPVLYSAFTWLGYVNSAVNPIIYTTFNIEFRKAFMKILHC

For `CN(C)CCCN1c2ccccc2CCc2ccccc21` [IMIPRAMINE], in the experiment on Mus musculus, the Activity was 32%.

Take `Oc1cc2c(cc1Cl)CCNC2c1ccccc1` (centres undefined): the Ki at D(1A) dopamine receptor was 247 nM; at D(2) dopamine receptor, 1120 nM. The fold change (FC) in the experiment filed under Rattus norvegicus is 0.2. Besides, in experiment [1], the result was inactive.

As to `COc1cc2c(cc1Cl)CCN(C)C2c1ccccc1` (centres undefined), the Ki was 815 nM on D(1A) dopamine receptor and 2140 nM at D(2) dopamine receptor. In addition, in the experiment filed under Rattus norvegicus, the fold change (FC) came to 0.3. Besides, the result in experiment [1] was inactive.

Source of the values: ChEMBL document CHEMBL1154100, “Tetrahydroisoquinolines as dopaminergic ligands: 1-Butyl-7-chloro-6-hydroxy-tetrahydroisoquinoline, a new compound with antidepressant-like activity in mice” (Bioorg Med Chem, 2009).
